In paper PMC10162598 (Asian Pacific Journal of Cancer Prevention : APJCP, 2023):
Converted amounts (≈) assume the structure as drawn. “And” between values parts separate entries of the source, which are not always exact repeats. Identical values can stand only once.

Legend:
HuCCT-1 (CCA cell line) = test: Antiproliferative MTT assay, HuCCT-1; format: cell-based, human; conditions: for IC25 (concentration that inhibits cell growth by 25%) / IC50 (concentration that inhibits cell growth by 50%): HuCCT-1, MTT, 72 hours, mean±SD; for Selectivity index (SI): ratio of the IC50 in HuCCT-1 and OUMS-36T-1 cells
In short: (§1)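 Cells (8,000/well; HuCCT-1 in RPMI-1640, OUMS-36T-1 in DMEM, both with 10% FBS) were preincubated 24 h at 37°C, 5% CO2, then exposed to test compound for 72 h. Natural product range was 1.95–250 µg/ml. MTT (5 mg/ml stock) was added for 3.5 h, formazan dissolved in DMSO, and A590 read. IC25/IC50 came from dose-response analysis. SI = HuCCT-1 vs OUMS-36T-1 IC50 ratio. Three experiments, triplicate.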

[1] = system: OUMS-36T-1 (normal human cell line); test: Antiproliferative MTT assay, OUMS-36T-1; format: cell-based; conditions: OUMS-36T-1, MTT, 72 hours, mean±SD
In short: as §1

Notch1 receptor = test: RT-PCR mRNA expression of Notch1 receptor in HuCCT-1; format: cell-based, human; conditions: HuCCT-1, 72 hours
YAP [2] = test: RT-PCR mRNA expression of YAP in HuCCT-1; format: cell-based, human; conditions: HuCCT-1, 72 hours
mTOR = test: Western blot protein expression of mTOR in HuCCT-1; format: cell-based, human; conditions: HuCCT-1, 72 hours, at IC25
In short: (§2)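 After 72 h exposure to test compound, HuCCT-1 cells were lysed in RIPA buffer with protease inhibitor, and protein was quantified by BCA. Lysates were resolved by SDS-PAGE and transferred to nitrocellulose. Membranes were probed overnight with primary antibodies (target and β-actin), then an AP-conjugated anti-rabbit secondary. Bands were quantified by densitometry. Three experiments, each in triplicate.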

YAP [3] = test: Western blot protein expression of YAP in HuCCT-1; format: cell-based, human; conditions: HuCCT-1, 72 hours, at IC25
In short: as §2

JAG1 ligand [4] = test: RT-PCR mRNA expression of JAG1 ligand in HuCCT-1; format: cell-based, human; conditions: HuCCT-1, 72 hours, at IC25
PI3K [5] = test: RT-PCR mRNA expression of PI3K in HuCCT-1; format: cell-based, human; conditions: HuCCT-1, 72 hours
JAG1 ligand [6] = test: Western blot protein expression of JAG1 ligand in HuCCT-1; format: cell-based, human; conditions: HuCCT-1, 72 hours, at IC25
In short: as §2

PI3K [7] = test: Western blot protein expression of PI3K in HuCCT-1; format: cell-based, human; conditions: HuCCT-1, 72 hours, at IC50
In short: as §2

Row | SMILES | IC25 (concentration that inhibits cell growth by 25%) (HuCCT-1 (CCA cell line)) | IC25 (concentration that inhibits cell growth by 25%) [1] | IC50 (concentration that inhibits cell growth by 50%) [1] | YAP gene expression, fold-change (YAP [2]; at high concentration (IC50)) | YAP gene expression, fold-change (YAP [2]; at low concentration (IC25)) | IC50 (concentration that inhibits cell growth by 50%) (HuCCT-1 (CCA cell line)) | Selectivity index (SI) (HuCCT-1 (CCA cell line)) | also measured
1 | C/C=C/C#CC#C/C=C/c1ccco1 [Atractylodin] | 13.44 ± 6.28 µg/mL (≈ 73.8 µM) | 10.08 ± 4.27 µg/mL (≈ 55.3 µM) | 24.47 ± 8.46 µg/mL (≈ 134 µM) | 2.219 fold | 0.086 fold |  |  | Notch1 receptor gene expression, fold of control (Notch1 receptor; at IC25 and IC50 concentrations (low and high)): 0.042 fold; mTOR protein expression, fold (mTOR): 1.67 fold; YAP protein expression, fold (YAP [3]): 0.819 fold
2 | C[C@H](NC(=O)Cc1cc(F)cc(F)c1)C(=O)N[C@H](C(=O)OC(C)(C)C)c1ccccc1 [DAPT] |  |  | 150.29 ± 23.79 µg/mL (≈ 348 µM) |  |  | 88.98 µg/mL and 89.88 ± 36.11 µg/mL |  | 
3 | Nc1ccn([C@@H]2O[C@H](CO)[C@@H](O)C2(F)F)c(=O)n1 [Gemcitabine] | 0.22 ± 0.35 µg/mL (≈ 0.836 µM) | 3.40 ± 5.78 µg/mL (≈ 12.9 µM) |  |  |  | 4.97 ± 5.09 µg/mL (≈ 18.9 µM) | 14.05 | Notch1 receptor gene expression, fold of control (Notch1 receptor; at IC50): 0.318 fold; JAG1 ligand gene expression, fold (JAG1 ligand [4]): 1.344 fold; PI3K gene expression, fold (PI3K [5]; at IC25): 1.4 fold; PI3K gene expression, fold (PI3K [5]; at IC50): 2.25 fold; JAG1 ligand protein expression, fold (JAG1 ligand [6]): 0.610 fold; PI3K protein expression, fold (PI3K [7]): 0.677 fold
4 | O=c1ncccn1[C@@H]1O[C@H](CO)[C@@H](O)[C@H]1O [Zebularine] |  |  |  |  |  |  | 4.41 | YAP gene expression, fold-change (YAP [2]; concentration not given): 0.647 fold
5 | C=C1CCC[C@]2(C)CC[C@@H](C(C)(C)O)C[C@@H]12 [β-eudesmol] | 6.37 ± 2.53 µg/mL (≈ 28.6 µM) | 18.12 ± 7.43 µg/mL (≈ 81.5 µM) |  | 1.978 fold | 0.280 fold |  | 1.68 | 
